Reference: ChEMBL document CHEMBL1158901, “Chemical constituents of Garcinia fusca: structure elucidation of eight new xanthones and their cancer chemopreventive activity” (J Nat Prod, 2003)

What was measured:
[1] = Inhibition of TPA-induced EBV-early antigen activation in human Raji cells per 32 pmol TPA after 48 hrs; assay type: cell-based, human gammaherpesvirus 4
Procedure, shortened: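 EBV-EA induction in Raji cells by 4 mM n-butyric acid plus 32 pmol TPA in RPMI 1640/10% FCS, 37 °C for 48 h, with compound at mol ratios to TPA of 10 to 1000. EA-positive cells counted blind, ≥500 per assay, relative to TPA-only control. IC50 is the mol ratio to TPA giving 50% inhibition, estimated by probit transformation.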

[2] = Cytotoxicity against human Raji cells assessed as cell viability at 32 nmol after 48 hrs by trypan blue assay; assay type: cell-based; conditions: read-out: Activity
Procedure, shortened: (§1)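 Raji cells grown to 10^6 cells/mL, pelleted and resuspended in RPMI 1640 with 10% FCS containing 4 mM n-butyric acid and 32 pmol TPA (20 ng/mL). Test compound added in DMSO at 32, 3.2 or 0.32 nmol (footnote also defines 16 nmol as 500 mol ratio). Incubated 48 h at 37 °C. Viable cells counted by Trypan Blue on a hemocytometer.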

[3] = Cytotoxicity against human Raji cells assessed as cell viability at 16 nmol after 48 hrs by trypan blue assay; assay type: cell-based; conditions: read-out: Activity; procedure, shortened: as §1
[4] = Cytotoxicity against human Raji cells assessed as cell viability at 3.2 nmol after 48 hrs by trypan blue assay; assay type: cell-based; conditions: read-out: Activity; procedure, shortened: as §1
[5] = Cytotoxicity against human Raji cells assessed as cell viability at 0.32 nmol after 48 hrs by trypan blue assay; assay type: cell-based; conditions: read-out: Activity; procedure, shortened: as §1
Raji [6] = assay: TPA-induced EBV-early antigen activation in human Raji cells at 32 nmol after 48 hrs relative to TPA; conditions: human gammaherpesvirus 4
Raji [7] = assay: TPA-induced EBV-early antigen activation in human Raji cells at 16 nmol after 48 hrs relative to TPA; conditions: human gammaherpesvirus 4
Raji [8] = assay: TPA-induced EBV-early antigen activation in human Raji cells at 3.2 nmol after 48 hrs relative to TPA; conditions: human gammaherpesvirus 4
Raji [9] = assay: TPA-induced EBV-early antigen activation in human Raji cells at 0.32 nmol after 48 hrs relative to TPA; conditions: human gammaherpesvirus 4

Row | Structure (SMILES) | IC50 [1] | viability at 48 h, 32 nmol [2] | viability at 48 h, 16 nmol [3] | viability at 48 h, 3.2 nmol [4] | viability at 48 h, 0.32 nmol [5] | EBV-EA activation (Raji [6]) | EBV-EA activation (Raji [7]) | EBV-EA activation (Raji [8]) | EBV-EA activation (Raji [9])
1 | CC(C)=CCC/C(C)=C/Cc1c(O)c(O)cc2oc3cc(O)c(CC=C(C)C)c(O)c3c(=O)c12 [NORCOWANIN] | 315 molar ratio | 70% | > 80% | > 80% | > 80% | 0% | 31.9% | 70.1% | 94.2%
2 | COc1c(O)cc2oc3cc(O)cc(O)c3c(=O)c2c1C/C=C(\C)CCC=C(C)C [RUBRAXANTHONE] | 340 molar ratio | 70% | > 80% | > 80% | > 80% | 0% | 39.5% | 74.1% | 96.8%
3 | COc1cc2c(=O)c3c(O)c(C/C=C(\C)CCC=C(C)C)c(O)cc3oc2cc1O [COWAXANTHONE] | 398 molar ratio | 70% | > 80% | > 80% | > 80% | 0% | 40.6% | 76.6% | 97.5%
4 | COc1c(O)cc2oc3cc(O)c(CC=C(C)C)c(O)c3c(=O)c2c1C/C=C(\C)CCC=C(C)C [COWANIN] | 320 molar ratio | 70% | > 80% | > 80% | > 80% | 0% | 33.6% | 71.6% | 95.8%
5 | COc1c(O)cc2oc3cc(O)c(C/C=C(/C)CO)c(O)c3c(=O)c2c1C/C=C(\C)CCC=C(C)C [COWANOL] | 310 molar ratio | 70% | > 80% | > 80% | > 80% | 0% | 30.5% | 69.6% | 93.1%
6 | COc1c(O)cc2oc3cc(O)c(CC=C(C)C)c(O)c3c(=O)c2c1CC=C(C)C [MANGOSTIN] | 220 molar ratio | 70% | > 80% | > 80% | > 80% | 0% | 19.1% | 60% | 89.2%
7 | COc1cc2oc3cc(O)c(OC)c(CC=C(C)C)c3c(=O)c2c(O)c1CC=C(C)C | 270 molar ratio | 70% | > 80% | > 80% | > 80% | 0% | 20.5% | 62.6% | 90.4%
8 | CC1=C(/C=C/C(C)=C/C=C/C(C)=C/C=C/C=C(C)/C=C/C=C(C)/C=C/C2=C(C)CCCC2(C)C)C(C)(C)CCC1 [BETA CAROTENE] | 400 molar ratio |  |  |  |  | 9.1% | 34.3% | 82.7% | 100%
9 | COc1c(O)c(CC=C(C)C)c2oc3cc(O)c(CC=C(C)C)c(O)c3c(=O)c2c1CC=C(C)C | 210 molar ratio | 70% | > 80% | > 80% | > 80% | 0% | 16.3% | 59.2% | 83.8%
